These results are taken from ChEMBL document CHEMBL1145812, “Synthesis and biological evaluation of 18-methoxycoronaridine congeners. Potential antiaddiction agents” (J Med Chem, 2003).

For assay [1], the target named is T1, Neuronal acetylcholine receptor; alpha3/beta4 (Homo sapiens, UniProt P30926+P32297). Put plainly: Rate of inhibition of Ach evoked currents at alpha3-beta4 nicotinic acetylcholine receptor by 20 uM concentration. The format is functional. Put shortly:
(§1)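 HEK293 cells transiently co-transfected with nAChR α3 and β4 cDNAs plus EGFP; EGFP-positive cells recorded 12–36 h later by whole-cell voltage clamp at -70 mV. Pipette: CsCl/CsF/HEPES/EGTA, pH 7.2; bath: NaCl/KCl/HEPES/glucose, pH 7.3. Each compound was co-applied at 20 µM (one at 18 µM) with 1 mM ACh. Reported: percent inhibition, rate of inhibition and percent recovery, as mean ± SEM.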

For assay [2], the target named is Kappa-type opioid receptor (Cavia porcellus) (UniProt P41144). The assay is described as follows: Inhibition of [3H]U-69593 binding to Opioid receptor kappa 1 from guinea pig brain membranes. The note with it: concentration not given here. On the set-up: concentration or dose not given beside the values. Put shortly: (§2)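 Guinea pig brain membranes (0.5 mg protein/sample) were incubated at 25 °C in 50 mM Tris-HCl, pH 7.5, with receptor-specific radioligand and compound at 1 µM. Nonspecific binding was defined with 10 µM naloxone. Values are the mean ± SE of three separate experiments, each run in triplicate.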
Kappa-type opioid receptor (Cavia porcellus), sequence (P41144 whole entry): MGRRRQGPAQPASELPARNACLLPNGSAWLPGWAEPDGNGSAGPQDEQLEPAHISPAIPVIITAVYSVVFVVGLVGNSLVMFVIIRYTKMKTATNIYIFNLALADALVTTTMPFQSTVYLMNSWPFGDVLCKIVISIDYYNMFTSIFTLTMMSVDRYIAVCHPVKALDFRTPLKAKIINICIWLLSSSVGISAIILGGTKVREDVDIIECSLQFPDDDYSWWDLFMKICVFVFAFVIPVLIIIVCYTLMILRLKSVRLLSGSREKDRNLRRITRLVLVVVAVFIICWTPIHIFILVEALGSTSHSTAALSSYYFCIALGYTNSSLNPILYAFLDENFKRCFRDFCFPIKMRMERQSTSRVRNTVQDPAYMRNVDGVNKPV

Assay [3] is described as follows: Relative inhibition index (RI) was determined as the % recovery / (rate of inhibition) and is expressed relative to Compound 3. The assay is classed as functional. In a few lines:
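Read from the same α3β4 whole-cell ACh (1 mM) co-application recordings. The index is percent recovery divided by rate of inhibition, normalised to the parent reference ligand. Values below 1.0 mean lower Ki; values above 1.0 mean higher Ki.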

Assay [4] addresses T1, Neuronal acetylcholine receptor; alpha3/beta4. The assay is described as follows: Inhibition of Ach evoked currents at alpha3-beta4 nicotinic acetylcholine receptor by 20 uM concentration. The assay is classed as functional. Put shortly: as §1
For assay [5] the target is unchanged. Put plainly: Recovery from Ach evoked currents at alpha3-beta4 nicotinic acetylcholine receptor at 20 uM. The assay is classed as functional. In a few lines: as §1
Assay [6] deals with Mu-type opioid receptor (Cavia porcellus) (UniProt P97266). The assay is described as follows: Inhibition of [3H]DAMGO binding to Opioid receptor mu 1 from guinea pig brain membranes. Further details: concentration or dose not given beside the values. The note with it: concentration not given here. Put shortly:
as §2

Assay [7] deals with T1, Neuronal acetylcholine receptor; alpha3/beta4. The assay is described as follows: Recovery from Ach evoked currents at Nicotinic acetylcholine receptor alpha3-beta4 at 20 uM concentration. The assay is classed as functional. In a few lines: as §1
Assay [8] shares this target. The assay is described as follows: Rate of inhibition of Ach evoked currents at Nicotinic acetylcholine receptor alpha3-beta4 by 20 uM concentration. The format is functional. Put shortly:
as §1

Assay [9] shares this target. The assay is described as follows: Inhibition of Ach evoked currents at Nicotinic acetylcholine receptor alpha3-beta4 by 20 uM concentration. The assay is classed as functional. In a few lines:
as §1

Assay [10] has as its target Mu-type opioid receptor (Cavia porcellus) (UniProt P97266). The assay is described as follows: Inhibitory activity was determined against Opioid receptor mu 1 from guinea pig brain membranes at 1 uM concentration, using 0.25 nM of [3H]DAMGO radioligand. The note with it: Membrane. Put shortly: as §2
The target in assay [11] is T1, Neuronal acetylcholine receptor; alpha3/beta4. Put plainly: Recovery from Ach evoked currents at alpha3-beta4 nicotinic acetylcholine receptor at 20 uM concentration. The assay is classed as functional. Put shortly: as §1
The target is the same in assay [12]. Put plainly: Binding affinity towards Nicotinic acetylcholine receptor alpha3-beta4 determined from kinetic measures of koff/kon. The assay is classed as protein-complex assay. Put shortly: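 Ki was estimated as koff/kon from α3β4 whole-cell recordings with drug at 20 µM co-applied with 1 mM ACh. koff was taken from the rate of recovery and kon from the rate of inhibition.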

The target in assay [13] is Kappa-type opioid receptor (Cavia porcellus, UniProt P41144). Put plainly: Binding affinity was determined against Opioid receptor kappa 1 from guinea pig brain membranes.
Kappa-type opioid receptor, sequence (P41144 whole entry): as above
In assay [14] the target is Mu-type opioid receptor (Cavia porcellus, UniProt P97266). Put plainly: Binding affinity was determined against Opioid receptor mu 1 from guinea pig brain membranes.
Mu-type opioid receptor, sequence (P97266 whole entry): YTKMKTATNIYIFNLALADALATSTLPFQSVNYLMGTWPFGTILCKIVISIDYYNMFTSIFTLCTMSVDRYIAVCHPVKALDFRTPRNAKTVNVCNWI
Assay [15] addresses T1, Neuronal acetylcholine receptor; alpha3/beta4. Put plainly: Rate of inhibition of Ach evoked currents at Nicotinic acetylcholine receptor alpha3-beta4 by 18 uM concentration. The assay is classed as functional. Put shortly:
as §1

The target is the same in assay [16]. Put plainly: Inhibition of Ach evoked currents at Nicotinic acetylcholine receptor alpha3-beta4 by 18 uM concentration. The assay is classed as functional. Put shortly:
as §1

Assay [17] shares this target. Put plainly: Recovery from Ach evoked currents at Nicotinic acetylcholine receptor alpha3-beta4 at 18 uM concentration. The format is functional. Put shortly:
as §1

One may read the inhibition as the share of the control response that was lost under treatment. For orientation: Ki means a dissociation constant, usually derived from enzyme kinetics or from competition with a known ligand.

Mu-type opioid receptor (Cavia porcellus), sequence (P97266 whole entry): as above
T1 sequence (P30926 whole entry): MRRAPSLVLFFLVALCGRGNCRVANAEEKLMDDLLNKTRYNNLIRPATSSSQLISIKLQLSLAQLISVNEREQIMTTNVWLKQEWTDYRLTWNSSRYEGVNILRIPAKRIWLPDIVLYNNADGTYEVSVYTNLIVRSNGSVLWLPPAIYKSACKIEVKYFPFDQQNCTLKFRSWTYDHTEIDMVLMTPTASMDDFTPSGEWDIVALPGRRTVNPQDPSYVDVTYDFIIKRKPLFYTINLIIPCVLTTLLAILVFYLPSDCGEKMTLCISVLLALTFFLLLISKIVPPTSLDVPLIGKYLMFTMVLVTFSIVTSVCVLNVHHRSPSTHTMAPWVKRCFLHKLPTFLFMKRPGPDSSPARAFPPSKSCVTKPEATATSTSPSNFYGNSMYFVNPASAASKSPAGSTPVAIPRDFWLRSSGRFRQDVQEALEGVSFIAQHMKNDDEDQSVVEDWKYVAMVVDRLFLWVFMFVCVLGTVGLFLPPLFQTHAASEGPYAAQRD
T1 sequence (P32297 whole entry): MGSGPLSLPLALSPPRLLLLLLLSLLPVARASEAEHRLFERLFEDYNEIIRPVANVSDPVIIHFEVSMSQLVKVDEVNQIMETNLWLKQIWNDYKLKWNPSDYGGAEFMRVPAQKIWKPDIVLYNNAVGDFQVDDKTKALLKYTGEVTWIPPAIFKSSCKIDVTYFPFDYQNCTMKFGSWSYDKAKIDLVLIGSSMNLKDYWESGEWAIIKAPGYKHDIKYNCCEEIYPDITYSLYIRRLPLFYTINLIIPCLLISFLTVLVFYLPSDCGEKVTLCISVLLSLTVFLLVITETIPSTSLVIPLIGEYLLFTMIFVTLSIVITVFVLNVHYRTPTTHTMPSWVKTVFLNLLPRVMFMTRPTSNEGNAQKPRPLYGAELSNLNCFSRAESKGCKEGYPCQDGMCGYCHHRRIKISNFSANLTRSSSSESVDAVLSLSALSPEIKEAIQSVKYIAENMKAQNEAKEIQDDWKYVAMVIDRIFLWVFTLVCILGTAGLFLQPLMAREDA

`COC(=O)[C@@]12CC3C[C@H](CCN(C)C)[C@@H]1N(CCc1c2[nH]c2ccccc12)C3` registered a Rate of inhibition in assay [1] of 8 s⁻¹. In addition, the inhibition stood at 11% in assay [2], 99% in assay [4] and 15% in assay [6]. This compound displayed an RI in assay [3] of 0.9. In assay [5], this compound returned a Recovery of 16%.

As to `COCC[C@H]1CC2CN3CCc4c([nH]c5ccccc45)[C@](C(=O)OCCNC(C)=O)(C2)[C@H]13`, the Rate of inhibition in assay [1] was found to be 6.7 s⁻¹. The values for the inhibition in assay [2], in [4] and in assay [6] were 3%, 95% and 0%, respectively. The RI in assay [3] turned out to be 3.1. Further, in [5], the Recovery came to 45%.

In the case of `COCCC1C2CN3CCc4c([nH]c5ccccc45)[C@](C(=O)OC)(C2)[C@H]13` (some centres undefined), the Rate of inhibition in [1] turned out to be 4.1 s⁻¹. For the same compound, the inhibition in [2] is 10%; in assay [4] it was 94%; in assay [6], 18%. The same compound gave an RI in assay [3] of 1.6. For the same compound, the Recovery in [5] turned out to be 14%.

Take `COC(=O)[C@@]12CC3C[C@H](CCOCc4ccccc4)[C@@H]1N(CCc1c2[nH]c2ccccc12)C3`: the Recovery in [7] stood at 0%. Further, the Rate of inhibition in assay [8] came to 2.2 s⁻¹. Further, the inhibition in assay [9] worked out at 64%; in assay [2], 6%; in assay [10], 12%.

Consider `COCC[C@H]1CC2CN3CCc4c([nH]c5ccccc45)[C@](C(=O)O)(C2)[C@H]13`, for which the Rate of inhibition in assay [1] stood at 5.1 s⁻¹. The inhibition is 7% in assay [2], 59% in assay [4] and 11% in assay [10]. The compound further came in with an RI in [3] of 2.4. This compound returned a Recovery in [5] of 27%.

Turning to `COCCNC(=O)[C@@]12CC3C[C@H](CCOC)[C@@H]1N(CCc1c2[nH]c2ccccc12)C3`, the Recovery in assay [11] came to 46%. The same compound returned a Rate of inhibition in assay [1] of 9.2 s⁻¹. Moreover, the figures for the inhibition in assay [2], in assay [4] and in assay [6] were 6%, 96% and 10%, respectively. In [3], the RI worked out at 2.3.

In assay [7], `COCC[C@H]1CC2CN3CCc4c([nH]c5ccccc45)[C@](C(=O)OC)(C2)[C@H]13` [18-METHOXYCORONARIDINE] registered a Recovery of 12%. The Ki came out at 700 nM in assay [12], 5100 nM in assay [13] and 1100 nM in assay [14]. In assay [8], this compound gave a Rate of inhibition of 5.5 s⁻¹. Also, the inhibition in [9] was 98%; in assay [2] it was 20%; in assay [6] it was 50%. The compound also yielded an RI in assay [3] of 1.

In turn, `CNCC[C@H]1CC2CN3CCc4c([nH]c5ccccc45)[C@](C(=O)OC)(C2)[C@H]13` showed a Rate of inhibition in assay [1] of 8.5 s⁻¹. Moreover, the inhibition in assay [2] amounted to 7%; in assay [4], 98%; in [6], 24%. The RI in assay [3] came to 1.1. In assay [5], this compound displayed a Recovery of 21%.

In turn, `COCC[C@H]1CC2CN3CCc4c([nH]c5ccccc45)[C@](C(=O)OCCN(C)C)(C2)[C@H]13` showed a Ki in assay [13] of 188 nM. The Rate of inhibition in assay [1] was 10.3 s⁻¹. The inhibition came out at 78% in assay [2], 98% in assay [4] and 16% in assay [6]. The compound also gave an RI in assay [3] of 0.7. In [5], this compound displayed a Recovery of 16%.

In the case of `COC(=O)[C@@]12CC3C[C@H](CCO)[C@@H]1N(CCc1c2[nH]c2ccccc12)C3`, in assay [15], the Rate of inhibition worked out at 6.5 s⁻¹. Also, the values for the inhibition in assay [16], in [2] and in [6] were 98%, 4% and 15%, respectively. In assay [17], this compound gave a Recovery of 73%. Also, the RI in assay [3] was 5.4.

For `COCC[C@H]1CC2CN3CCc4c([nH]c5ccccc45)[C@](C(=O)NCCN(C)C)(C2)[C@H]13`, the Recovery in assay [11] stood at 81%. The Rate of inhibition in assay [1] turned out to be 9.5 s⁻¹. The inhibition amounted to 11% in [2], 93% in assay [4] and 4% in assay [6]. Also, in [3], the RI was determined as 3.9.

On to `COCC[C@H]1CC2CN3CCc4c([nH]c5ccccc45)[C@](C(=O)NCCCCCCNC(=O)CCCC[C@@H]4SCC5NC(=O)NC54)(C2)C13` (some centres undefined), for which the inhibition in assay [2] was 9%; in assay [6], 19%.

As for `COCC[C@H]1CC2CN3CCc4c([nH]c5ccccc45)[C@](C(=O)OCCO)(C2)[C@H]13`, the Rate of inhibition in assay [1] is 7.6 s⁻¹. Also, the inhibition in assay [2] turned out to be 8%; in [4], 97%; in [6], 8%. The same compound had an RI in assay [3] of 1.2. Besides, in [5], the Recovery came to 20%.

For `COCCOC(=O)[C@@]12CC3C[C@H](CCOC)[C@@H]1N(CCc1c2[nH]c2ccccc12)C3`, the Rate of inhibition in [1] is 6 s⁻¹. In addition, the inhibition in assay [2] came out at 24%; in assay [4], 99%; in assay [6], 5%. This compound also came in with an RI in assay [3] of 0.6. In addition, the Recovery in assay [5] turned out to be 8%.

`COCC[C@H]1CC2CN3CCc4c([nH]c5ccccc45)[C@](C(=O)NCCO)(C2)[C@H]13`: the Rate of inhibition in assay [1] was found to be 7.9 s⁻¹. Besides, the results for the inhibition in assay [2], in assay [4] and in assay [6] were 9%, 85% and 7%, respectively. Further, the RI in [3] was 4.7. In [5], this compound displayed a Recovery of 80%.
